High-throughput results deposited in PubChem by The Scripps Research Institute Molecular Screening Center.
mABHD4 FP: inhibits mouse alpha/beta hydrolase domain 4 | Q8VD66 | purified mABHD4, FP-Rh probe fluorescence polarization | inhibition, % at 8.92 µM | 370,000 compounds, 0.54% hits;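 active = inhibition exceeding the mean over every tested compound plus 3 SD, cut at about 30% in these data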;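 also: 0% = plate median of compound wells and 100% = S159A mutant with DMSO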
Target sequence (Q8VD66 whole entry, looked up, the tested form may be a part): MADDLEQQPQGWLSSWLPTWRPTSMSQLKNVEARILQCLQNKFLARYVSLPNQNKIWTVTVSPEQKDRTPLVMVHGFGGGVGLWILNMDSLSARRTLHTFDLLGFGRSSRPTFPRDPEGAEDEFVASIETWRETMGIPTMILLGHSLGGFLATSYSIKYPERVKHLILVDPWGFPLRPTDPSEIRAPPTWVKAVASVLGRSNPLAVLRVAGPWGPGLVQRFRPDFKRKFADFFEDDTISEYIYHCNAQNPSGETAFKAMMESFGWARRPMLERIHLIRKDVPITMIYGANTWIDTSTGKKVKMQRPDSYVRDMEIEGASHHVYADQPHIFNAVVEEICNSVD
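Assay system: mouse ABHD4 enzyme, wild type / Also added: fluorescent activity-based probe FP-Rh / Doses: single nominal dose of 8.92 µM, 0.89% DMSO final / Timing: 45 min compound pre-incubation plus 60 min probe step, 25 °C / Signal: FP readout, ex 525 nm / em 598 nm / Control set: S159A mutant/DMSO as 100%, compound-well median as 0%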
PRMT1 inh: blocks human protein arginine methyltransferase 1; Q99873; recombinant PRMT1, activity-based probe fluorescence polarization; inhibition, % at 2.79 µM; 370,000 compounds, 1.3% hits; AID 652257;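 active = inhibition above about 21% made by adding two undisclosed values, limit read from the data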
TCR-CD3 inh: inhibitors of human TCR-CD3 interaction; TAMRA-labeled TCR probe fluorescence, biochemical; inhibition, % at 9.4 µM; 360,000 compounds, 0.37% hits; in the data active = inhibition above about 19%;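 also: recombinant mutant TCR 2C K166C tagged with TAMRA read by polarization; 0% = receptor in buffer alone and 100% = receptor with positive control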
rCAG RNA binder: r(CAG) repeat RNA binding; TO-PRO-1 dye displacement fluorescence; inhibition, % at 3 µM; 370,000 compounds, 1.3% hits;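 active = inhibition above the plate cutoff, the mean of all test compounds on that plate plus 3 SD, cut at about 35% in these data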;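 also: 0% = DMSO alone and 100% = 100 µM mitoxantrone as full dye displacement; higher means more dye released from RNA so lower well fluorescence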
SIAE primary: human SIAE inhibition, primary screen; SIAE FP-Rh probe binding, fluorescence polarization; inhibition, % at 9.66 µM; 370,000 compounds, 0.69% hits;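 active = inhibition above a cutoff: mean of compounds within the control limits plus 3 SD of those, cut at about 17% in these data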;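 also: 0% = plate median of compound wells and 100% = probe without SIAE protein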
PRMT1 confirm: confirmation of human PRMT1 inhibitors; shares compounds with PRMT1 inh; recombinant His-PRMT1, activity-based probe fluorescence polarization; inhibition, % at 2.79 µM; 3,300 compounds, 42% hits;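 active = mean inhibition across replicates above the hit cutoff derived for the earlier primary screen, cut at about 22% in these data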
The depositor's hits bear a star; nt = no result shown. Rows were chosen to be rich in hits. Some 3.3% of all compounds tested hit in one or more screens of this group.

SMILES	mABHD4 FP	PRMT1 inh	TCR-CD3 inh	rCAG RNA binder	SIAE primary	PRMT1 confirm
O=C(O)CC/C(=C\c1ccc2c(c1)OCO2)c1nc2ccccc2s1	-1.8	3.1	7.2	18.0	-9.2	nt
CN(C)CCN(C)Cc1c2ccccc2c(CN(C)CCN(C)C)c2ccccc12	0.1	30.9*	-1.4	-18.6	0.6	7.5
COc1ccc(C2SCCN2C(=S)Nc2cccc(Cl)c2)cc1 (stereo unspecified)	-9.1	79.7*	-6.7	9.1	-19.4	2.0
O=C1C(=C2CCCCC2)SC(=S)N1Cc1ccco1	10.5	44.1*	5.2	19.4	7.3	39.0*
COC(=O)[C@]12C[C@H](CC(=O)NCCCCc3ccccc3)C(=O)N(CCc3ccc(OC)c(OC)c3)C1=C[C@H](C(C)(C)C)O[C@@H]2C	-6.0	3.2	nt	4.0	5.6	nt
COC(=O)c1ccc2nc(-c3ccccc3)c(Cc3cccc(Cl)c3)n2c1	-18.5	4.7	2.0	9.4	-9.7	nt
O=C(NC1CCCCC1)C(c1ccccc1)n1c(=O)c(-c2ccco2)nc2ccccc21 (stereo unspecified)	5.2	28.4*	-10.4	29.8	-5.2	23.1*
O=C1CCCCCCC1Sc1ccccc1[N+](=O)[O-] (stereo unspecified)	-4.3	29.6*	0.4	-4.9	2.0	8.9
O=C(Nc1ccc(F)cc1)c1nc[nH]c1C(=O)Nc1ccccc1[N+](=O)[O-]	2.2	-1.7	5.1	2.9	-1.1	nt
COc1ccc(C2CCCN2C(=S)Nc2cccc(Cl)c2)cc1OC (stereo unspecified)	-6.4	-8.2	2.0	-0.2	0.0	nt
O=[N+]([O-])c1nccn1CC(O)CCN1CCOCC1 (stereo unspecified)	9.7	2.8	-1.8	0.6	14.5	nt
O=C(CN1CCN(c2ccc(O)cc2)CC1)NC(c1ccccc1)c1ccccc1	17.2	25.3*	-6.4	17.4	3.5	7.9
O=C(NC1CCCCN(Cc2ccc(Cl)cc2)C1=O)c1ccc(F)c(F)c1 (stereo unspecified)	-7.3	3.0	nt	1.9	-6.0	nt
O=C1NC(=O)C(=Cc2ccccc2)N1	-5.7	13.0	-5.3	1.9	-5.9	nt
Cc1ccc(-c2cc(-c3ccc(C)o3)nc(N)c2C#N)cc1	0.0	57.6*	2.0	16.6	-3.1	78.9*
N#CC1=C(N)S[C@@H](C(=O)c2ccc(F)cc2)[C@@H]1c1cccs1	26.0	34.7*	-8.2	2.9	3.9	0.6
O=C(NNC1CC(=O)N(c2ccc3c(c2)OCCO3)C1=O)c1ccc(Cl)cc1 (stereo unspecified)	4.8	56.1*	0.3	13.2	0.9	-4.7
COC(=O)c1sc(NC(=O)/C=C/c2ccc(C)o2)nc1C	-6.5	6.6	5.3	14.3	-9.0	nt
Cc1ccc(CNC(=O)CSc2c3c(nc4ccc(Cl)cc24)CCCC3)o1	9.7	50.4*	-4.2	4.2	-5.6	4.6
Fc1cccc(CNC(=S)OC2CCC23CCC(c2ccccc2)CC3)c1 (stereo unspecified)	-6.8	11.7	nt	5.7	-3.1	nt
CCOC(=O)/C=C/[C@H]1CCc2cccc(C)c2O1	5.3	-1.0	2.6	-4.5	6.5	nt
O=C(c1cccc(C(F)(F)F)c1)N1CC[C@H]2[C@H](CCCN2Cc2ccc(F)cc2)C1	-0.3	0.8	nt	-0.8	2.8	nt
COc1ccc(CNC2CCC23CCC(c2ccccc2)CC3)cc1OC (stereo unspecified)	8.7	1.5	nt	nt	7.8	nt
COc1ccc(N2C(=S)NC3CS(=O)(=O)CC32)cc1 (stereo unspecified)	4.0	3.9	-0.8	-0.3	3.2	nt
CCc1ccccc1NC(=S)N(Cc1ccc(C(=O)O)cc1)Cc1ccc(OC)c(OC)c1	-7.2	-0.4	0.4	9.2	4.1	nt
SMILES	mABHD4 FP	PRMT1 inh	TCR-CD3 inh	rCAG RNA binder	SIAE primary	PRMT1 confirm
COc1ccccc1N1CCN(C2CC(=O)N(c3cccc(Br)c3)C2=O)CC1 (stereo unspecified)	-2.6	12.6	8.1	5.0	0.6	nt
Cc1ccc(/C=C/C(=O)Nc2nn[nH]n2)o1	0.7	35.5*	9.3	-2.0	10.0	54.7*
COc1ccc2[nH]c(C(=O)O)c(NS(=O)(=O)c3ccc(OC)c(OC)c3)c2c1	11.2	8.3	-1.0	21.8	1.1	nt
CCOC(=O)CN1C(=O)N(c2ccc(OC)cc2)[C@H]2CC3c4ccccc4C[C@]3(C)[C@@H](C(=O)N(C)C3CCCCC3)C[C@H]21 (stereo partly specified)	-4.6	-2.5	-4.3	5.7	-4.4	nt
O=C1CC(N2CCOCC2)C(=O)N1c1ccccc1Cl (stereo unspecified)	-1.4	26.4*	8.1	1.8	-5.5	2.4
CC1CC(C)CN(C(=O)c2ccc(-c3ccc([N+](=O)[O-])cc3)o2)C1 (stereo unspecified)	26.4	35.0*	-10.5	10.7	3.3	18.0
COC(=O)[C@]1(C#N)CC(=O)N(Cc2ccc(Cl)cc2)[C@@H]1c1ccccc1	0.4	-3.0	nt	0.2	1.4	nt
COc1ccc(CCNC2CC(=O)N(CCc3ccc(OC)c(OC)c3)C2=O)cc1 (stereo unspecified)	-3.7	77.6*	2.0	-4.2	2.6	1.6
Cc1nnc(SCC2=C(C(=O)O)N3C(=O)C(NC(=O)Cn4nc(C(F)F)cc4C)C3SC2)s1 (stereo unspecified)	-1.8	25.1*	8.5	6.3	-183.4	28.9*
Cc1cccc(Cc2cnc(N3C(=N)SC(C)C3=O)s2)c1 (stereo unspecified)	-3.6	-2.8	1.1	16.4	8.3	nt
S=C(NCc1ccccc1)NNc1nc2ccccc2[nH]1	15.4	39.4*	6.2	7.0	8.3	67.0*
NC(=O)c1sc2nc(N3CCOCC3)c3c(c2c1N)CCCC3	6.2	26.5*	-4.2	5.3	2.0	16.0
O=C(/C=C/c1ccco1)Nc1cc(Cl)ccc1C(=O)O	-8.0	25.2*	2.1	19.5	-9.4	8.5
Cc1nnc(SCC2=C(C(=O)O)N3C(=O)C(NC(=O)Cn4nc(C(F)F)c(Cl)c4C)C3SC2)s1 (stereo unspecified)	6.3	27.9*	3.1	20.8	1.9	38.5*
O=C1CCCc2cc3c(ccc4ccccc43)cc21	-4.2	0.3	-1.8	11.3	-2.1	nt
NC(=O)C1CCN(C2CC(=O)N(Cc3cccs3)C2=O)CC1 (stereo unspecified)	7.1	73.6*	-1.6	-1.9	-4.0	-0.5
COc1ccc(CC(=O)Nc2ncc([N+](=O)[O-])s2)cc1OC	4.7	46.6*	-5.7	20.3	-7.2	21.1
CC(C)(C)c1csc(NC(=O)Cn2cnc3ccccc3c2=O)n1	0.1	29.4*	9.7	0.3	0.5	-0.3
O=C1CC(N2CCC(c3nc4ccccc4o3)CC2)C(=O)N1Cc1cccs1 (stereo unspecified)	5.7	46.9*	0.2	-7.8	-2.6	1.6
Cc1cccc2cc3c(N)c(C(=O)Nc4ccc(N5CCOCC5)cc4)sc3nc12	8.4	-0.3	1.8	4.7	4.6	nt
COC(=O)C1=C2SC(C)C(=O)N2C(N)=C(C#N)C1c1cc(OC)c(OC)c(OC)c1 (stereo unspecified)	-8.7	30.9*	-7.2	14.3	-0.7	5.8
COCCNC(=O)c1cc(-c2ccccc2)sc1N	2.4	31.9*	-1.6	9.2	0.7	-2.2
